Measurements from ChEMBL document CHEMBL1137643, “In vitro and in vivo activities of novel fluoroquinolones alone and in combination with clarithromycin against clinically isolated Mycobacterium avium complex strains in Japan” (2007).
Values after ≈ are worked out from the molar mass of the structure shown.

Assays:
Assay type in all cases: functional
[1] = system: Mycobacterium avium complex sp.; test: Antimycobacterial activity against Mycobacterium avium complex N018 infected C57BL/6J mouse assessed as liver bacterial count at 200 mg/kg/day dosed through gavage route administered for 28 days post bacterial challenge measured 2 days after last dose
Method in brief: (§1)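 Mice given 1.0 × 10^7 to 3.0 × 10^7 CFU in 100 μl via tail vein; daily gavage dosing began day 21 for 28 days; distilled-water controls. Sacrifice 48 h after last dose. Organ portions homogenized in 1 ml saline, diluted in 7H9, plated on 7H10; log10 CFU/organ, mean ± SEM, 5 mice/group. Experiment run twice; ANOVA with Fisher's PLSD.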

[2] = system: Mycobacterium avium complex sp.; test: Antimycobacterial activity against Mycobacterium avium complex N018 infected C57BL/6J mouse assessed as lung bacterial count at 200 mg/kg/day dosed through gavage route administered for 28 days post bacterial challenge measured 2 days after last dose; method in brief: as §1
[3] = system: Mycobacterium avium complex sp.; test: Antimycobacterial activity against Mycobacterium avium complex N018 infected C57BL/6J mouse assessed as spleen bacterial count at 200 mg/kg/day dosed through gavage route administered for 28 days post bacterial challenge measured 2 days after last dose; method in brief: as §1
Mycobacterium avium [4] = test: Antimycobacterial activity against Mycobacterium avium JATA51-01 after 14 days by broth microdilution method; details: JATA51-01, 336 h
Method in brief: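 Broth microdilution in 7H9 (10% OADC, 0.05% Tween 80, 0.2% glycerol); twofold drug dilutions, final 0.125–128 μg/ml; inoculum 1.0 × 10^5 CFU/well from 7-day 37°C subculture of 21-day 7H10 colonies; 14 days at 37°C; MIC = lowest concentration with complete growth inhibition; triplicate.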

[5] = system: Mycobacterium intracellulare; test: Antimycobacterial activity against Mycobacterium intracellular JATA52-01 after 14 days by broth microdilution method; details: JATA52-01, 336 h
Method in brief: (§2)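 Broth microdilution in Middlebrook 7H9 (OADC, Tween 80, glycerol); twofold dilutions giving final 0.125–128 μg/ml; inoculum 1.0 × 10^5 CFU/well; 14 days at 37°C. MIC = lowest concentration completely inhibiting growth. Triplicate tests. Inocula from 7H10 agar colonies (21 days) subcultured in 7H9 for 7 days at 37°C, stored at −80°C.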

[6] = system: Mycobacterium avium complex sp.; test: Antimycobacterial activity against Mycobacterium avium complex N016 after 14 days by broth microdilution method; details: N016, 336 h; method in brief: as §2
[7] = system: Mycobacterium avium complex sp.; test: Antimycobacterial activity against Mycobacterium avium complex N018 after 14 days by broth microdilution method; details: N018, 336 h; method in brief: as §2
[8] = system: Mycobacterium avium complex sp.; test: Antimycobacterial activity against Mycobacterium avium complex N084 after 14 days by broth microdilution method; details: N084, 336 h; method in brief: as §2
[9] = system: Mycobacterium avium complex sp.; test: Antimycobacterial activity against Mycobacterium avium complex after 14 days by broth microdilution method; details: 336 h; method in brief: as §2
Mycobacterium avium [10] = test: Antimycobacterial activity against Mycobacterium avium JATA51-01 infected C57BL/6J mouse assessed as lung bacterial count at 200 mg/kg/day dosed through gavage route administered for 28 days post bacterial challenge measured 2 days after last dose
Method in brief: (§3)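 Mice infected via tail vein with 1.0 × 10^7 to 3.0 × 10^7 CFU in 100 μl saline; daily oral gavage started day 21, for 28 days; distilled-water controls; sacrificed 48 h after last dose; lungs, liver, spleen homogenized in saline, serially diluted in 7H9, plated on 7H10 agar; log10 CFU/organ, mean ± SEM, 5 mice/group; ANOVA with Fisher's PLSD; experiment done twice.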

Mycobacterium avium [11] = test: Antimycobacterial activity against Mycobacterium avium JATA51-01 infected C57BL/6J mouse assessed as liver bacterial count at 200 mg/kg/day dosed through gavage route administered for 28 days post bacterial challenge measured 2 days after last dose; method in brief: as §3
Mycobacterium avium [12] = test: Antimycobacterial activity against Mycobacterium avium JATA51-01 infected C57BL/6J mouse assessed as spleen bacterial count at 200 mg/kg/day dosed through gavage route administered for 28 days post bacterial challenge measured 2 days after last dose; method in brief: as §3
[13] = system: Mycobacterium intracellulare; test: Antimycobacterial activity against Mycobacterium intracellular JATA52-01 infected C57BL/6J mouse assessed as lung bacterial count at 200 mg/kg/day dosed through gavage route administered for 28 days post bacterial challenge measured 2 days after last dose; method in brief: as §1
[14] = system: Mycobacterium intracellulare; test: Antimycobacterial activity against Mycobacterium intracellular JATA52-01 infected C57BL/6J mouse assessed as liver bacterial count at 200 mg/kg/day dosed through gavage route administered for 28 days post bacterial challenge measured 2 days after last dose; method in brief: as §1
[15] = system: Mycobacterium intracellulare; test: Antimycobacterial activity against Mycobacterium intracellular JATA52-01 infected C57BL/6J mouse assessed as spleen bacterial count at 200 mg/kg/day dosed through gavage route administered for 28 days post bacterial challenge measured 2 days after last dose; method in brief: as §1
[16] = system: Mycobacterium avium complex sp.; test: Antimycobacterial activity against Mycobacterium avium complex N016 infected C57BL/6J mouse assessed as lung bacterial count at 200 mg/kg/day dosed through gavage route administered for 28 days post bacterial challenge measured 2 days after last dose; method in brief: as §1
[17] = system: Mycobacterium avium complex sp.; test: Antimycobacterial activity against Mycobacterium avium complex N016 infected C57BL/6J mouse assessed as liver bacterial count at 200 mg/kg/day dosed through gavage route administered for 28 days post bacterial challenge measured 2 days after last dose; method in brief: as §1
[18] = system: Mycobacterium avium complex sp.; test: Antimycobacterial activity against Mycobacterium avium complex N016 infected C57BL/6J mouse assessed as spleen bacterial count at 200 mg/kg/day dosed through gavage route administered for 28 days post bacterial challenge measured 2 days after last dose; method in brief: as §1
[19] = system: Mycobacterium avium complex sp.; test: Antimycobacterial activity against Mycobacterium avium complex N084 infected C57BL/6J mouse assessed as lung bacterial count at 200 mg/kg/day dosed through gavage route administered for 28 days post bacterial challenge measured 2 days after last dose; method in brief: as §1
[20] = system: Mycobacterium avium complex sp.; test: Antimycobacterial activity against Mycobacterium avium complex N084 infected C57BL/6J mouse assessed as liver bacterial count at 200 mg/kg/day dosed through gavage route administered for 28 days post bacterial challenge measured 2 days after last dose; method in brief: as §1
[21] = system: Mycobacterium avium complex sp.; test: Antimycobacterial activity against Mycobacterium avium complex N084 infected C57BL/6J mouse assessed as spleen bacterial count at 200 mg/kg/day dosed through gavage route administered for 28 days post bacterial challenge measured 2 days after last dose; method in brief: as §1
[22] = system: Mycobacterium avium complex sp.; test: Antimycobacterial activity against Mycobacterium avium complex N018 infected C57BL/6J mouse assessed as spleen bacterial count at 100 mg/kg/day dosed through gavage route administered for 28 days post bacterial challenge measured 2 days after last dose; method in brief: as §1
[23] = system: Mycobacterium avium complex sp.; test: Antimycobacterial activity against Mycobacterium avium complex N084 infected C57BL/6J mouse assessed as lung bacterial count at 100 mg/kg/day dosed through gavage route administered for 28 days post bacterial challenge measured 2 days after last dose; method in brief: as §1
Mycobacterium avium [24] = test: Antimycobacterial activity against Mycobacterium avium JATA51-01 infected C57BL/6J mouse assessed as lung bacterial count at 100 mg/kg/day dosed through gavage route administered for 28 days post bacterial challenge measured 2 days after last dose; method in brief: as §3
Mycobacterium avium [25] = test: Antimycobacterial activity against Mycobacterium avium JATA51-01 infected C57BL/6J mouse assessed as liver bacterial count at 100 mg/kg/day dosed through gavage route administered for 28 days post bacterial challenge measured 2 days after last dose; method in brief: as §3
Mycobacterium avium [26] = test: Antimycobacterial activity against Mycobacterium avium JATA51-01 infected C57BL/6J mouse assessed as spleen bacterial count at 100 mg/kg/day dosed through gavage route administered for 28 days post bacterial challenge measured 2 days after last dose; method in brief: as §3
[27] = system: Mycobacterium intracellulare; test: Antimycobacterial activity against Mycobacterium intracellular JATA52-01 infected C57BL/6J mouse assessed as lung bacterial count at 100 mg/kg/day dosed through gavage route administered for 28 days post bacterial challenge measured 2 days after last dose; method in brief: as §1
[28] = system: Mycobacterium intracellulare; test: Antimycobacterial activity against Mycobacterium intracellular JATA52-01 infected C57BL/6J mouse assessed as liver bacterial count at 100 mg/kg/day dosed through gavage route administered for 28 days post bacterial challenge measured 2 days after last dose; method in brief: as §1
[29] = system: Mycobacterium intracellulare; test: Antimycobacterial activity against Mycobacterium intracellular JATA52-01 infected C57BL/6J mouse assessed as spleen bacterial count at 100 mg/kg/day dosed through gavage route administered for 28 days post bacterial challenge measured 2 days after last dose; method in brief: as §1
[30] = system: Mycobacterium avium complex sp.; test: Antimycobacterial activity against Mycobacterium avium complex N016 infected C57BL/6J mouse assessed as lung bacterial count at 100 mg/kg/day dosed through gavage route administered for 28 days post bacterial challenge measured 2 days after last dose; method in brief: as §1
[31] = system: Mycobacterium avium complex sp.; test: Antimycobacterial activity against Mycobacterium avium complex N016 infected C57BL/6J mouse assessed as liver bacterial count at 100 mg/kg/day dosed through gavage route administered for 28 days post bacterial challenge measured 2 days after last dose; method in brief: as §1
[32] = system: Mycobacterium avium complex sp.; test: Antimycobacterial activity against Mycobacterium avium complex N016 infected C57BL/6J mouse assessed as spleen bacterial count at 100 mg/kg/day dosed through gavage route administered for 28 days post bacterial challenge measured 2 days after last dose; method in brief: as §1
[33] = system: Mycobacterium avium complex sp.; test: Antimycobacterial activity against Mycobacterium avium complex N018 infected C57BL/6J mouse assessed as lung bacterial count at 100 mg/kg/day dosed through gavage route administered for 28 days post bacterial challenge measured 2 days after last dose; method in brief: as §1
[34] = system: Mycobacterium avium complex sp.; test: Antimycobacterial activity against Mycobacterium avium complex N018 infected C57BL/6J mouse assessed as liver bacterial count at 100 mg/kg/day dosed through gavage route administered for 28 days post bacterial challenge measured 2 days after last dose; method in brief: as §1
[35] = system: Mycobacterium avium complex sp.; test: Antimycobacterial activity against Mycobacterium avium complex N084 infected C57BL/6J mouse assessed as liver bacterial count at 100 mg/kg/day dosed through gavage route administered for 28 days post bacterial challenge measured 2 days after last dose; method in brief: as §1
[36] = system: Mycobacterium avium complex sp.; test: Antimycobacterial activity against Mycobacterium avium complex N084 infected C57BL/6J mouse assessed as spleen bacterial count at 100 mg/kg/day dosed through gavage route administered for 28 days post bacterial challenge measured 2 days after last dose; method in brief: as §1

Structure (SMILES) | log10cfu [1] | log10cfu [2] | log10cfu [3] | MIC (Mycobacterium avium [4]) [µg/mL] | MIC [5] [µg/mL] | MIC [6] [µg/mL] | MIC [7] [µg/mL] | MIC [8] [µg/mL] | MIC90 [9] [µg/mL] | log10cfu (Mycobacterium avium [10]) | log10cfu (Mycobacterium avium [11]) | log10cfu (Mycobacterium avium [12]) | log10cfu [13] | log10cfu [14] | log10cfu [15] | log10cfu [16] | log10cfu [17] | log10cfu [18] | log10cfu [19] | log10cfu [20] | also measured
CC[C@H]1OC(=O)[C@H](C)[C@@H](O[C@H]2C[C@@](C)(OC)[C@@H](O)[C@H](C)O2)[C@H](C)[C@@H](O[C@@H]2O[C@H](C)C[C@H](N(C)C)[C@H]2O)[C@](C)(OC)C[C@@H](C)C(=O)[C@H](C)[C@@H](O)[C@]1(C)O [CLARITHROMYCIN] | 5.03 | 2.18 | 4.06 | 2 (≈ 2.67 µM) | 0.5 (≈ 0.668 µM) | 2 (≈ 2.67 µM) | 0.5 (≈ 0.668 µM) | 0.5 (≈ 0.668 µM) | 64 (≈ 85.6 µM) | 7.1 | 8.12 | 7.1 | 3.17 | 3.2 | 3.16 | 3.94 | 5.91 | 5.36 | 5.28 | 4.58 | log10cfu [21]: 4.3
C[C@H]1COc2c(N3CCN(C)CC3)c(F)cc3c(=O)c(C(=O)O)cn1c23.C[C@H]1COc2c(N3CCN(C)CC3)c(F)cc3c(=O)c(C(=O)O)cn1c23.O [LEVOFLOXACIN] | 7.4 | 6.01 | 6.82 | 4 | 4 | 2 | 4 | 8 | 16 | 9.01 | 9.92 | 9.38 | 5.47 | 5.16 | 4.48 | 5.48 | 6.52 | 6.72 | 7.82 | 7.77 | log10cfu [21]: 7.58
COc1c(N2C[C@@H]3CCCN[C@@H]3C2)c(F)cc2c(=O)c(C(=O)O)cn(C3CC3)c12 [MOXIFLOXACIN] |  |  |  |  | 0.5 (≈ 1.25 µM) | 0.5 (≈ 1.25 µM) | 0.5 (≈ 1.25 µM) | 0.5 (≈ 1.25 µM) | 2 (≈ 4.98 µM) |  |  |  |  |  |  |  |  |  |  |  | log10cfu [22]: 6.6; log10cfu [23]: 7.9; log10cfu (Mycobacterium avium [24]): 8.83; log10cfu (Mycobacterium avium [25]): 9.68; log10cfu (Mycobacterium avium [26]): 9.18; log10cfu [27]: 4.83; log10cfu [28]: 4.76; log10cfu [29]: 4.15; log10cfu [30]: 5.35; log10cfu [31]: 6.53; log10cfu [32]: 6.6; log10cfu [33]: 5.79; log10cfu [34]: 7.09; log10cfu [35]: 7.78; log10cfu [36]: 7.39
COc1c(N2CCNC(C)C2)c(F)cc2c(=O)c(C(=O)O)cn(C3CC3)c12 (stereo not drawn) [GATIFLOXACIN] |  |  |  | 2 (≈ 5.33 µM) | 1 (≈ 2.66 µM) | 0.5 (≈ 1.33 µM) | 1 (≈ 2.66 µM) | 1 (≈ 2.66 µM) | 4 (≈ 10.7 µM) |  |  |  |  |  |  |  |  |  |  |  | log10cfu [22]: 6.75; log10cfu [23]: 8.14; log10cfu (Mycobacterium avium [24]): 8.9; log10cfu (Mycobacterium avium [25]): 9.91; log10cfu (Mycobacterium avium [26]): 9.18; log10cfu [27]: 5.32; log10cfu [28]: 5.15; log10cfu [29]: 4.41; log10cfu [30]: 5.48; log10cfu [31]: 6.6; log10cfu [32]: 6.81; log10cfu [33]: 5.96; log10cfu [34]: 7.21; log10cfu [35]: 8; log10cfu [36]: 7.6
